Results as given in ChEMBL document CHEMBL1125112, “Antitumor imidazotetrazines. 20. Preparation of the 8-acid derivative of mitozolomide and its utility in the preparation of active antitumor agents” (1990).

What was measured:
TLX-5 [1] = test: In vivo antitumor activity against the TLX5 lymphoma cell line in mouse species CBA/CA after intraperitoneal administration (inoculum cells-2x10E5,sc) at the dose of 20 mg/kg; type: functional
How it was run: (§1)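 CBA/CA mice were inoculated with 2 × 10^5 TLX5 lymphoma cells. Drug given intraperitoneally in 10% Me2SO in arachis oil, 5 mice per dose, and the experiment lasted 60 days. Survivors at 60 days were recorded. T/C % = mean death day of treated animals / mean death day of control animals.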

TLX-5 [2] = test: In vivo antitumor activity against the TLX5 lymphoma cell line in mouse species CBA/CA after intraperitoneal administration (inoculum cells-2x10E5,sc) at the dose of 40 mg/kg; type: functional; how it was run: as §1
TLX-5 [3] = test: In vivo antitumor activity against the TLX5 lymphoma cell line in mouse species CBA/CA after intraperitoneal administration (inoculum cells-2x10E5,sc) at the dose of 80 mg/kg; type: functional; how it was run: as §1
TLX-5 [4] = test: (§2) In vivo antitumor activity against the TLX5 lymphoma cell line in mouse species CBA/CA after intraperitoneal administration (inoculum cells-2x10E5,sc) at the dose of 160 mg/kg; type: functional
How it was run: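 CBA/CA mice were implanted sc with 2 × 10^5 TLX5 lymphoma cells. Compound was given ip on day 3 in 10% Me2SO in arachis oil, over 60 days, in groups of 5. T/C% = mean death day of treated/mean death day of controls. Survivors to day 60 were counted.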

TLX-5 [5] = test: In vivo antitumor activity against the TLX5 lymphoma cell line in mouse species CBA/CA after intraperitoneal administration (inoculum cells-2x10E5,sc) at the dose of 20 mg/kg on 5th day; type: functional
TLX-5 [6] = test: In vivo antitumor activity against the TLX5 lymphoma cell line in mouse species CBA/CA after intraperitoneal administration (inoculum cells-2x10E5,sc) at the dose of 320 mg/kg on 5th day; type: functional
TLX-5 [7] = test: In vivo antitumor activity against the TLX5 lymphoma cell line in mouse species CBA/CA after intraperitoneal administration (inoculum cells-2x10E5,sc) at the dose of 40 mg/kg on 5th day; type: functional
TLX-5 [8] = test: In vivo antitumor activity against the TLX5 lymphoma cell line in mouse species CBA/CA after intraperitoneal administration (inoculum cells-2x10E5,sc) at the dose of 80 mg/kg on 5th day; type: functional
L1210 [9] = test: In vivo antitumor activity against the L1210 leukemia cell line in mouse species B6D2F1 after peroral administration (inoculum cells-10E5,ip) at the dose of 80 mg/kg on 10th day; type: functional; details: route oral
How it was run: (§3)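 B6D2F1 mice were inoculated with 10^5 L1210 leukemia cells, ip or iv as the line states. Compound was given orally as a suspension in 1% (carboxymethyl)cellulose in water, dosed on day 1 or 3, over 28–39 days. T/C% = mean death day of treated/mean death day of controls. Survivors to the end were counted in groups of 7–8.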

TLX-5 [10] = test: In vivo antitumor activity against the TLX5 lymphoma cell line in mouse species CBA/CA after intraperitoneal administration (inoculum cells-2x10E5,sc) at the dose of 10 mg/kg on 5th day; type: functional
TLX-5 [11] = test: In vivo antitumor activity against the TLX5 lymphoma cell line in mouse species CBA/CA after intraperitoneal administration (inoculum cells-2x10E5,sc) at the dose of 5 mg/kg on 5th day; type: functional
TLX-5 [12] = test: as §2; type: functional; how it was run: as §1; remark: listed apart in the source
TLX-5 [13] = test: In vivo antitumor activity against the TLX5 lymphoma cell line in mouse species CBA/CA after intraperitoneal administration (inoculum cells-2x10E5,sc) at the dose of 320 mg/kg; type: functional; how it was run: as §1
TLX-5 [14] = test: In vivo antitumor activity against the TLX5 lymphoma cell line in mouse species CBA/CA after intraperitoneal administration (inoculum cells-2x10E5,sc) at the dose of 160 mg/kg on 5th day; type: functional
TLX-5 [15] = test: In vivo antitumor activity against the TLX5 lymphoma cell line in mouse species CBA/CA after intraperitoneal administration (inoculum cells-2x10E5,sc) at the dose of 320 mg/kg on 3rd day
L1210 [16] = test: In vivo antitumor activity against the L1210 leukemia cell line in mouse species B6D2F1 after peroral administration (inoculum cells-10E5,iv) at the dose of 40 mg/kg; type: functional; details: route oral
L1210 [17] = test: In vivo antitumor activity against the L1210 leukemia cell line in mouse species B6D2F1 after peroral administration (inoculum cells-10E5,iv) at the dose of 10 mg/kg; type: functional; details: route oral
L1210 [18] = test: In vivo antitumor activity against the L1210 leukemia cell line in mouse species B6D2F1 after peroral administration (inoculum cells-10E5,iv) at the dose of 20 mg/kg; type: functional; details: route oral
L1210 [19] = test: In vivo antitumor activity against the L1210 leukemia cell line in mouse species B6D2F1 after peroral administration (inoculum cells-10E5,iv) at the dose of 10 mg/kg on 7th day; type: functional; details: route oral
L1210 [20] = test: In vivo antitumor activity against the L1210 leukemia cell line in mouse species B6D2F1 after peroral administration (inoculum cells-10E5,iv) at the dose of 40 mg/kg on 7th day; type: functional; details: route oral; how it was run: as §3
TLX-5 [21] = test: In vivo antitumor activity against the TLX5 lymphoma cell line in mouse species CBA/CA after intraperitoneal administration (inoculum cells-2x10E5,sc) at the dose of 10 mg/kg; type: functional
L1210 [22] = test: In vivo antitumor activity against the L1210 leukemia cell line in mouse species B6D2F1 after peroral administration (inoculum cells-10E5,iv) at the dose of 20 mg/kg on 7th day; type: functional; details: route oral; how it was run: as §3
L1210 [23] = test: In vivo antitumor activity against the L1210 leukemia cell line in mouse species B6D2F1 after peroral administration (inoculum cells-10E5,iv) at the dose of 200 mg/kg; type: functional; details: route oral
L1210 [24] = test: In vivo antitumor activity against the L1210 leukemia cell line in mouse species B6D2F1 after peroral administration (inoculum cells-10E5,iv) at the dose of 100 mg/kg; type: functional; details: route oral
L1210 [25] = test: In vivo antitumor activity against the L1210 leukemia cell line in mouse species B6D2F1 after peroral administration (inoculum cells-10E5,iv) at the dose of 50 mg/kg; type: functional; details: route oral
L1210 [26] = test: In vivo antitumor activity against the L1210 leukemia cell line in mouse species B6D2F1 after peroral administration (inoculum cells-10E5,iv) at the dose of 100 mg/kg on 7th day; type: functional; details: route oral; how it was run: as §3
L1210 [27] = test: In vivo antitumor activity against the L1210 leukemia cell line in mouse species B6D2F1 after peroral administration (inoculum cells-10E5,iv) at the dose of 200 mg/kg on 10th day; type: functional; details: route oral; how it was run: as §3
L1210 [28] = test: In vivo antitumor activity against the L1210 leukemia cell line in mouse species B6D2F1 after peroral administration (inoculum cells-10E5,iv) at the dose of 50 mg/kg on 7th day; type: functional; details: route oral; how it was run: as §3
L1210 [29] = test: In vivo antitumor activity against the L1210 leukemia cell line in mouse species B6D2F1 after peroral administration (inoculum cells-10E5,ip) at the dose of 10 mg/kg on 10th day; type: functional; details: route oral; how it was run: as §3

SMILES | T/C (TLX-5 [1]) [%] | T/C (TLX-5 [2]) [%] | T/C (TLX-5 [3]) [%] | Survivors (TLX-5 [5]) | Survivors (TLX-5 [7]) | Survivors (TLX-5 [8]) | Survivors (TLX-5 [14]) | other results
O=C(NC1CCCCC1)c1ncn2c(=O)n(CCCl)nnc12 | 109 | 125 | >277 | 0 | 0 | 1 | – | Survivors (TLX-5 [4]): 0; Survivors (TLX-5 [6]): 0
CNC(=O)c1ncn2c(=O)n(CCCl)nnc12 | >154 | – | – | – | – | 0 | – | Survivors (L1210 [9]): 0; Survivors (TLX-5 [10]): 0; Survivors (TLX-5 [11]): 0
CCSC(=O)c1ncn2c(=O)n(CCCl)nnc12 | 106 | 104 | 108 | 0 | 0 | 0 | 0 | T/C (TLX-5 [12]): 119%; T/C (TLX-5 [13]): 125%; Survivors (TLX-5 [15]): 0
O=C(NCCCl)c1ncn2c(=O)n(CCCl)nnc12 | 142 | >361 | – | 0 | 3 | 0 | – | T/C (L1210 [16]): 227%; T/C (L1210 [17]): 121%; T/C (L1210 [18]): 183%; Survivors (L1210 [19]): 0; Survivors (L1210 [20]): 0; T/C (TLX-5 [21]): 103%; Survivors (TLX-5 [10]): 0; Survivors (L1210 [22]): 0
CC(C)(C)NC(=O)c1ncn2c(=O)n(CCCl)nnc12 | – | – | – | – | – | – | – | T/C (L1210 [23]): 307%; T/C (L1210 [24]): 149%; T/C (L1210 [25]): 132%; Survivors (L1210 [26]): 0; Survivors (L1210 [27]): 0; Survivors (L1210 [28]): 0
CN(C)C(=O)c1ncn2c(=O)n(CCCl)nnc12 | – | – | – | 0 | – | – | 0 | Survivors (L1210 [29]): 0; Survivors (L1210 [9]): 0
O=C(N[N+](=O)[O-])c1ncn2c(=O)n(CCCl)nnc12 | 109 | 101 | 118 | 0 | 0 | 0 | 2 | T/C (TLX-5 [12]): >354%; Survivors (TLX-5 [6]): 0
